Sampled rows, rich in hits. Any-hit rate of the full collection: about 3.8%.
HSF1 inh – HSF1 inhibition; activity change, negative = inhibition, % at 7.5 µM (by protocol); 300,000 tested, 0.77% active; NIH3T3-HGL HSE-luciferase, MG132-induced, luminescence 8 h; hits give low values;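 active = more than half of replicate wells show activity change below -50%, luminescence cut by over half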;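 note: luciferase reports HSF-1 transcriptional activity via heat shock element; 0% = median of DMSO wells and -100% = zero luminescence signal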
HSP90 inh – HSP90 refolding inhibition in rabbit reticulocyte lysate. inhibition, % at 5.6 µM. 290,000 tested, 0.91% active. luciferase refolding luminescence, 3 h;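 active = inhibition above the screen-wide mean plus 3 SD, computed separately per campaign, cut at about 16% in these data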;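 note: 0% = DMSO wells and 100% = 60 µM geldanamycin wells; inhibitors lower the luminescence because luciferase stays unfolded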
HCV NS3 hel inh – HCV NS3 helicase inhibition; NS3 helicase DNA unwinding, Cy5 molecular beacon fluorescence; inhibition, % at 10.9 µM; 290,000 tested, 0.56% active;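 active = inhibition above the mean of all tested compounds plus 3 SD, set per campaign, cut at about 35% in these data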;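 note: 0% = DMSO wells and 100% = thioflavine S control wells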
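assay system = NS3 helicase fragment of HCV | buffer or medium = MOPS pH 6.5, MgCl2, DTT, Tween20, BSA | timing = 60 min unwinding reaction at 25 °C after ATP addition | signal = Cy5 beacon fluorescence read at start and 1 h | read-out basis = % inhibition of unwinding | control set = low DMSO, high thioflavine S at 110 µM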
HSF-1 act – increases HSF-1 driven luciferase reporter signal; NIH3T3-HGL HSF-1 luciferase reporter, MG132, 8 h; 100% = twice DMSO control signal; activation, % at 9 µM; 300,000 tested, 1.7% active; AID 504408;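 active = mean replicate activation of at least 50% with a set share of replicates each reaching 50%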;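 note: 0% = median of the neutral control wells and 100% = twice that signal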
Lipid droplet – modulators of hepatic lipid droplet formation; AML12 mouse hepatocytes, oleate lipid droplets, BODIPY imaging; inhibition, % at 6.5 µM; 240,000 tested, 0.4% active;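 active = lipid droplet intensity inhibited by at least 50%, with more than 500 cells counted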
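Assay system: AML12 hepatocytes (mouse); Probe or stimulus: oleic acid at 100 µM to induce lipid droplet formation; Dosing: compound at 6.5 µM only; Schedule: compound with oleate, overnight; Detection: fluorescence imaging, 20x objective, two fields per well; Measure: % inhibition of lipid droplet signal.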
* = called active by the depositor; nt = no result shown.

SMILES	HSF1 inh	HSP90 inh	HCV NS3 hel inh	HSF-1 act	Lipid droplet
COc1ccc(C(c2nnnn2CCc2ccccc2)N2CCN(C3CCCC3)CC2)cc1 (stereo not drawn)	-4	0	-9	-13	nt
O=C(Nc1cccc(S(=O)(=O)NC2=NCCC2)c1)c1cc(Cl)ccc1[N+](=O)[O-]	-3	nt	nt	9	nt
COc1ccc(S(=O)(=O)Nc2ccccc2C(=O)NCc2cccnc2)cc1	-9	-3	10	8	-3
COc1ccc(C(=O)CSc2nc3ccccc3n2CC(=O)c2ccccc2)cc1	-5	2	-23	-5	nt
CC(C(=O)Nc1ccccc1Br)N1c2cccc3cccc(c23)S1(=O)=O (stereo not drawn)	35	-2	-13	67*	-28
Cn1c(=O)cc(SCC(=O)N2CCOCC2)c2ccc(Cl)cc21	54	-2	-3	98*	-4
C=CCN1C(=O)C(Cc2ccc(OC)cc2)S/C1=N/N=C/c1ccco1 (stereo not drawn)	-57*	3	18	-66	-1
Cc1c(O)ccc2c(CC(=O)N[C@@H](Cc3ccc(O)cc3)C(=O)O)cc(=O)oc12	-70*	3	2	-77	8
O=C(COC(=O)c1ccc2ccccc2c1)NCCCc1ccccc1	-1	-1	0	14	6
COc1ccc(OC2C(=O)N(Cc3ccc(F)cc3)C2c2ccc(OC)c(OC)c2)cc1 (stereo not drawn)	2	0	-10	-10	nt
Cc1ccc(NC(=S)N2CCCC2)cc1C	nt	-6	7	nt	-12
O=C1c2ccccc2C(=O)N1CCOc1ccccc1Cl	31	-2	-2	71*	13
c1cnc(SCCOc2ccc3c(c2)CCC3)nc1	26	1	-1	57*	11
Cc1nc(C/C(=N\N)c2ccc(O)cc2O)cs1	7	-2	1	15	-15
O=C(CCNC(=O)c1ccc([N+](=O)[O-])cc1)NCCC1=CCCCC1	-2	nt	nt	-10	nt
COc1ccc(-c2cc(-c3ccc(Cl)cc3)n[nH]2)c(O)c1	62	-6	1	94*	6
CN(C)C(CNC(=S)Nc1ccccc1Cl)c1cccnc1 (stereo not drawn)	-1	2	10	13	-16
CSc1ccccc1C(=O)Nc1ccc2c(c1)CCC2	10	-5	-5	16	-6
Cc1ccc(NC(=O)c2cc(-c3ccco3)on2)cc1C	39	0	10	55*	nt
CCCOc1ccc(C(=O)Nc2ccccc2[N+](=O)[O-])cc1	35	0	-14	59*	nt
Cc1cccc(N(CC(=O)NCC2CCCO2)C(=O)CCC(=O)Nc2nccs2)c1 (stereo not drawn)	-2	1	-5	-11	8
NNc1nc2c(-c3ccc(Cl)cc3)nnn2c2ccccc12	43	-3	-13	73*	2
O=C1c2ccccc2CN2C(=O)c3ccccc3CN12	-3	3	4	-12	0
CCOC(=O)c1c(NC(=O)CSc2nc3ccccc3o2)sc(C)c1C	81	0	-11	144*	nt
COc1ccc(NC(=O)Oc2ccccc2)cc1Cl	-15	-2	1	-18	-2
SMILES	HSF1 inh	HSP90 inh	HCV NS3 hel inh	HSF-1 act	Lipid droplet
N#C/C(=C\c1cc2c(cc1Br)OCO2)C(=O)NCC1CCCO1 (stereo not drawn)	-14	-1	8	-27	-13
COc1cccc(C(=O)C2CCCN(C(=O)c3cccc(C#CC(C)(C)O)c3)C2)c1 (stereo not drawn)	-3	2	-25	3	2
CCCNC(=O)NC(=O)CSc1cccc(C(F)(F)F)c1	37	-1	7	77*	0
CC(=O)N(C(C)=O)n1c(/C=C/c2ccc([N+](=O)[O-])cc2)nc2ccccc2c1=O	6	-1	19	17	-3
Cc1nnc(SCc2cc([N+](=O)[O-])cc3c2OCOC3)n(N)c1=O	-4	4	9	9	-13
CN(c1ccc(C(=O)Nc2ccc(CC#N)cc2)cc1)S(C)(=O)=O	-1	-1	1	6	1
O=C(COC(=O)CNC(=O)c1ccc(Cl)cc1Cl)NC(=O)NC1CCCCC1	-3	nt	nt	4	nt
O=C(N/N=C/C=C\c1ccccc1[N+](=O)[O-])c1cc(-c2ccc3ccccc3c2)n[nH]1	14	-2	1	64*	10
Cc1cccc(NC(=O)Cn2c(/C=C/c3ccccc3)nc3ccccc32)c1	42	1	-3	55*	-23
